TRPC4 act: TRPC4 (mouse) channel activation; HEK293 TRPC4beta/mu-opioid, Fluo4 calcium fluorescence; active compounds read high; 310,000 tested, 0.49% active; B-score at 10 µM; AID 2237;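 active = B-score above 5 SD of library B-scores, and initial fluorescence ratio not above library mean plus 5 SD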;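 note: positive B-score marks a calcium rise read as TRPC4 activation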
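Assay system: HEK293 stable line with TRPC4beta plus mu-opioid receptor. Times: dye 45 min RT, read 110 s. Measured by: kinetic Fluo4 calcium fluorescence. Measure: B score of integrated ratio. Controls: assay buffer as low control, maximal DAMGO as high control.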
TRPC6 inh: mouse TRPC6 channel inhibition; 310,000 tested, 1.1% active; HEK293-TRPC6, membrane potential dye, ACh-evoked depolarization; active compounds read low; Q61143; B-score at 10 µM;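 active = B-score under library mean minus 3 SD, initial fluorescence not abnormally high, positive integrated signal ratio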;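 note: B-score derived from integrated fluorescence ratio over the kinetic read; more negative B-score means stronger inhibition of depolarization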
TRPC6 act: activators of mouse TRPC6 channel | B-score at 10 µM | HEK293-TRPC6 membrane potential dye fluorescence; active compounds read high | 310,000 tested, 0.13% active | Q61143 | AID 2550;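 active = B-score of the integrated fluorescence ratio above library mean plus 3 SD, and starting fluorescence ratio within library mean plus 5 SD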;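 note: higher score means more depolarization so channel activation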
TRPC4 potent: TRPC4 (mouse) allosteric potentiation. B-score at 10 µM. Q9QUQ5. AID 2227. HEK293 TRPC4beta/mu-opioid, DAMGO EC20, Fluo-4 Ca2+ flux; active compounds read high. 310,000 tested, 0.42% active;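 active = B-score of calcium response area above 5 SD of library B-scores, with initial fluorescence ratio within 5 SD of library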
TRPC4 inh: inhibitors of mouse TRPC4 channel. HEK293 TRPC4beta/mu-opioid, DAMGO-evoked Fluo4 calcium flux; active compounds read low. B-score at 10 µM. 300,000 tested, 0.39% active;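 active = B-score over 3 SD under the library average, no early fluorescence shift, positive overall ratio signal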
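material = TRPC4beta/mu-opioid receptor HEK293 cell line | probe or stimulus = sequential submaximal and maximal DAMGO stimulation | compound dosing = one concentration per compound | measured by = Fluo4 Ca2+ flux fluorescence | evaluation = integrated fluorescence ratio relative to baseline, converted to per-well B score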
TRPC4 spec 2: second selectivity test of TRPC6 inhibitors: effect on mouse TRPC4. 920 tested, 42% active. inhibition, % at 10 µM. HEK293 TRPC4/MOR, membrane potential dye fluorescence; channel activated by saturating DAMGO dose. AID 2776. shares compounds with TRPC6 inh;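 active = compounds whose fluorescence signal differed from control wells by over 3 SD, either direction, in both duplicate plates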
TRPC4 spec: tests whether TRPC6 inhibitors also affect mouse TRPC4; shares compounds with TRPC6 inh; HEK293 TRPC4/mu-opioid, membrane potential fluorescence; activity change, negative = inhibition, % at 10 µM; 920 tested, 61% active;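 active = rise or fall in signal beyond 3 SD of buffer-only wells in both replicate plates, either sign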;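 note: integrated kinetic ratio of fluorescence range over baseline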
HEK293 MPD ctr 2-1: second counter-screen for TRPC6 inhibitors: parental HEK293 cells; shares compounds with TRPC6 inh; parental HEK293 membrane potential dye fluorescence; maximal acetylcholine challenge after compound addition; signal change vs control, % at 10 µM; 920 tested, 31% active; AID 2779;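 active = membrane potential signal moving either way by over 3 SD of the maximum-effect control, in both duplicate plates, meaning non-specific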
HEK293 MPD ctr-1: checks TRPC6 inhibitor effects in parental HEK293 cells | parental HEK293 membrane potential dye fluorescence | membrane potential signal change, % at 10 µM | shares compounds with TRPC6 inh | 920 tested, 60% active;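 active = membrane potential signal shifting up or down by more than 3 SD of buffer-only wells, on both duplicate plates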
HEK293 MPD ctr-2: counter-screen for TRPC6 modulators: effect in parental HEK293 cells | shares compounds with TRPC6 inh | membrane potential dye fluorescence | membrane potential signal change, % at 10 µM | 2,400 tested, 51% active | AID 488924;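 active = membrane potential signal moves up or down beyond 5 SD from buffer-only wells, on both duplicate plates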
HEK293 MPD ctr 2-2: second check of TRPC6 modulator effects in parental HEK293 cells; AID 488926; membrane potential dye fluorescence; after compound, maximal acetylcholine stimulation; shares compounds with TRPC6 inh; 2,400 tested, 14% active; inhibition, % at 10 µM;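 active = membrane potential signal drops by more than 5 SD from the mean control signal, in both duplicate plates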
TRPC4 ctr mod: selectivity of TRPC6 modulators against mouse TRPC4; HEK293 TRPC4/mu-opioid, membrane potential fluorescence; percent change from control (negative = decrease, positive = increase), % at 10 µM; 2,400 tested, 69% active; shares compounds with TRPC6 inh; AID 488927;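 active = membrane potential signal moved up or down beyond 5 SD of buffer control wells, in both duplicate plates, actives on both sides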
TRPC4/MOR inh 2: second check of whether TRPC6 modulators also affect mouse TRPC4. shares compounds with TRPC6 inh. HEK293 TRPC4/mu-opioid, membrane potential dye fluorescence; stimulated with maximal-effect DAMGO. inhibition, % at 10 µM. 2,400 tested, 55% active;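 active = drop in membrane potential signal beyond 5 SD of the control wells in both duplicate plates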;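 note: TRPC4 counter screen for TRPC6 hits run under conditions tuned for TRPC6 not TRPC4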
TRPC6 inh conf: confirmation of mouse TRPC6 inhibitors; shares compounds with TRPC6 inh; HEK293-TRPC6, membrane potential dye, ACh-evoked depolarization; inhibition, % at 10 µM; 3,300 tested, 43% active; AID 488960;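 active = fluorescence ratio falls more than 5 SD below the full-stimulation control mean, in both duplicate runs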;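 note: integrated fluorescence ratio of peak minus minimum over baseline after agonist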
TRPC6 act confirm: mouse TRPC6 activator confirmation; shares compounds with TRPC6 inh; 2,800 tested, 11% active; activation, % at 10 µM; HEK293-TRPC6 membrane potential dye fluorescence, FDSS;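 active = ratio signal rise beyond 5 SD above unstimulated control wells' mean, seen in both duplicate runs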
Large screens that a line does not name were inactive (follow-up assays come after a bar, where shown). Rows were chosen to be rich in hits. Some 2.3% of all compounds tested hit in one or more screens of this group.

CCc1cc(=O)oc2c(C)c(OC(C)C(=O)NC3CC(C)(C)NC(C)(C)C3)ccc12 (stereo unspecified)	none
Cc1cc(N2CCC(N(C)C3CCCC3)CC2)nc2cc(O)ccc12	TRPC6 inh -6.7 | HEK293 MPD ctr-2 -282% | HEK293 MPD ctr 2-2 inactive | TRPC4 ctr mod -54% | TRPC4/MOR inh 2 47% | TRPC6 inh conf 43% | TRPC6 act confirm inactive
Cc1nn(-c2cc(C)c3ccccc3n2)c2c1CCC2	TRPC6 inh -5.39 | HEK293 MPD ctr-2 inactive | HEK293 MPD ctr 2-2 inactive | TRPC4 ctr mod inactive | TRPC4/MOR inh 2 inactive | TRPC6 inh conf inactive | TRPC6 act confirm inactive
CCOC(=O)N1CCN(S(=O)(=O)c2cc(Br)cnc2N)CC1	TRPC6 inh -7.2 | TRPC4 spec 2 inactive | TRPC4 spec inactive | HEK293 MPD ctr 2-1 inactive | HEK293 MPD ctr-1 inactive | TRPC6 inh conf inactive | TRPC6 act confirm inactive
CN(C)CCc1cc2c(c3c1ccc1ccccc13)OCO2	TRPC6 inh -5.18 | HEK293 MPD ctr-2 inactive | HEK293 MPD ctr 2-2 inactive | TRPC4 ctr mod -10.5% | TRPC4/MOR inh 2 47.0% | TRPC6 inh conf inactive | TRPC6 act confirm inactive
Cc1ccc(OCc2ccc(C(=O)N3CCCC3)o2)cc1C	none
OC(C#CCCN1CCCCC1)(c1ccccc1)c1ccccc1	TRPC6 inh -8.8 | TRPC4 spec 2 inactive | TRPC4 spec 6.0% | HEK293 MPD ctr 2-1 14% | HEK293 MPD ctr-1 6.0% | TRPC6 inh conf 72%
Cn1c(SCC(=O)Nc2sc3c(c2C#N)CCC3)nnc1C1COc2ccccc2O1 (stereo unspecified)	TRPC6 inh -11 | TRPC4 spec 2 inactive | TRPC4 spec inactive | HEK293 MPD ctr 2-1 inactive | HEK293 MPD ctr-1 inactive | TRPC6 inh conf 63%
Cc1c(F)cccc1NS(=O)(=O)c1ccc2c(c1)NC(=O)CO2	none
CCCN1C(=O)/C(=C/c2ccc(N3CCCC3)c(C)c2)NC1=S	TRPC4 act 58, TRPC6 act 63 | HEK293 MPD ctr-2 670% | HEK293 MPD ctr 2-2 inactive | TRPC4 ctr mod 226% | TRPC4/MOR inh 2 inactive | TRPC6 inh conf inactive | TRPC6 act confirm 136%
CCOC(=O)c1ccc2ncc(C(=O)OCC)c(NCCCN3CCOCC3)c2c1	TRPC6 inh -6.8 | TRPC4 spec 2 inactive | TRPC4 spec -16% | HEK293 MPD ctr 2-1 inactive | HEK293 MPD ctr-1 -251% | TRPC6 inh conf inactive | TRPC6 act confirm inactive
COc1ccc(C)cc1-n1cnnn1	none
Cc1ccc([N+](=O)[O-])cc1S(=O)(=O)NCCc1c(C)[nH]c2c(C)cccc12	none
CCN(CC)CCCNc1cc(C(F)(F)F)c(C#N)c2nc3ccccc3n12	TRPC6 inh -6.5 | HEK293 MPD ctr-2 inactive | HEK293 MPD ctr 2-2 66% | TRPC4 ctr mod -66% | TRPC4/MOR inh 2 71% | TRPC6 inh conf 70% | TRPC6 act confirm inactive
CCN(C1CCS(=O)(=O)C1)S(=O)(=O)c1ccc(OC)c(OC)c1 (stereo unspecified)	none
Cc1nn(C)c(C(=O)N2CCOCC2)c1Cl	none
CC(C)C(C)NC(=O)COC(=O)C1CCN(S(=O)(=O)c2ccc3c(c2)OCCO3)CC1 (stereo unspecified)	TRPC6 inh -6.38 | HEK293 MPD ctr-2 inactive | HEK293 MPD ctr 2-2 inactive | TRPC4 ctr mod 7.0% | TRPC4/MOR inh 2 inactive | TRPC6 inh conf inactive | TRPC6 act confirm inactive
COc1cc(NC(=O)Cn2cnc(S(=O)(=O)N3CCC(C)CC3)c2)cc(OC)c1OC	none
Oc1cncc(Cc2ccccc2)c1	none
CC(=O)c1ccc(OCCCN2CCCCC2)cc1	TRPC6 inh -5.1 | HEK293 MPD ctr-2 inactive | HEK293 MPD ctr 2-2 inactive | TRPC4 ctr mod inactive | TRPC4/MOR inh 2 inactive | TRPC6 inh conf inactive | TRPC6 act confirm inactive
CCN1C(=O)C(CC(=O)Nc2ccc(F)cc2)N(CCCN2CCN(c3ccc(F)cc3)CC2)C1=S (stereo unspecified)	TRPC6 inh -6.48 | HEK293 MPD ctr-2 inactive | HEK293 MPD ctr 2-2 inactive | TRPC4 ctr mod inactive | TRPC4/MOR inh 2 47.0% | TRPC6 inh conf 44.0% | TRPC6 act confirm inactive
CCOc1ccc(S(=O)(=O)n2cc(F)c(=O)[nH]c2=O)cc1[N+](=O)[O-]	none
Cc1ccc(Nc2c(-c3ccccc3O)nc3cnccn23)cc1	TRPC6 inh -6.6 | HEK293 MPD ctr-2 inactive | HEK293 MPD ctr 2-2 inactive | TRPC4 ctr mod -11% | TRPC4/MOR inh 2 68% | TRPC6 inh conf inactive | TRPC6 act confirm inactive
CC(=O)Nc1ccc(Nc2cc(C)nc3ccccc23)cc1	none
CCC(C)NC(=O)C(CCSC)NC(=O)c1ccccc1 (stereo unspecified)	none
O=C(CSC1=NS(=O)(=O)c2ccccc2N1)Nc1nccs1	none
Cc1cc(N2CCC(C)CC2)nc2cccc(O)c12	TRPC6 inh -8.4, TRPC4 inh -6 | HEK293 MPD ctr-2 -139% | HEK293 MPD ctr 2-2 inactive | TRPC4 ctr mod -30% | TRPC4/MOR inh 2 86% | TRPC6 inh conf inactive | TRPC6 act confirm inactive
CCOc1[nH]n(-c2ccccc2)c(=O)c1C=Nc1ccc(F)cc1F	none
COc1cc(/C=C2/C(=O)N(c3ccc(C(=O)O)cc3)N=C2C)cc(OC)c1O	none
COc1ccccc1CNCC(=O)Nc1ccc(C#N)cc1	none
